Reference: PubChem BioAssay
Active and inactive are the calls of the source.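 How the source made its calls, unless noted: active means compounds giving at least 50% inhibition in the cell-based MKP-3 phosphatase rescue imaging test; inactive means the rest.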

What was measured:
[1] = inhibitors of TNFa-induced NFkB p65 translocation, primary screen, imaging, HUVEC, MLSMR starter and 10KST1 sets (AID 438;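 active means inhibition above 20% together with a positive visual image hit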;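 further: compound added about 3h40 before a 20 min TNFalpha stimulation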;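 on inhibition: signal is the nuclear over cytoplasmic p65 intensity ratio per well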); conditions: HUVEC TNFa-induced p65 nuclear translocation; cell count: measured here: nuclei count (cytotoxicity indicator), at 2.08 µM; inhibition: at 2 µM, stronger effect = higher value, 0% TNFa-plus-vehicle, 100% no-TNFa wells
[2] = inhibitors of E-selectin induction by TNFa, primary screen, imaging, HUVEC, immunofluorescence, MLSMR starter and 10KST1 sets (AID 487;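 active means visually confirmed hit in the image check and inhibition above 20%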;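 on inhibition: signal is fraction of cell area covered by stained E-selectin grains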;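 on nuclei count: 100% = median nuclei count of all wells on the same plate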); conditions: HUVEC TNFalpha-induced E-selectin immunofluorescence imaging, at 2 µM; inhibition: stronger effect = higher value; nuclei count: measured here: cell number, toxicity
[3] = DUSP6 inhibitors restoring Erk phosphorylation by chemical complementation, primary imaging in DUSP6-transfected HeLa (AID 609); conditions: HeLa MKP-3 transfected, phospho-Erk imaging KS statistic, at 10 µM, cells stimulated with TPA for 15 min;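 on inhibition: phospho-Erk level distribution per well compared with pooled transfected vehicle control wells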
[4] = molecular target: Dual specificity protein phosphatase 6 (Homo sapiens) (UniProt Q16828); test: as above; conditions: HeLa MKP-3 transfected, phospho-Erk imaging KS statistic; at 10 µM; stronger effect = higher value; cells stimulated with TPA for 15 min
Dual specificity protein phosphatase 6 (Homo sapiens), sequence (Q16828 whole entry, looked up): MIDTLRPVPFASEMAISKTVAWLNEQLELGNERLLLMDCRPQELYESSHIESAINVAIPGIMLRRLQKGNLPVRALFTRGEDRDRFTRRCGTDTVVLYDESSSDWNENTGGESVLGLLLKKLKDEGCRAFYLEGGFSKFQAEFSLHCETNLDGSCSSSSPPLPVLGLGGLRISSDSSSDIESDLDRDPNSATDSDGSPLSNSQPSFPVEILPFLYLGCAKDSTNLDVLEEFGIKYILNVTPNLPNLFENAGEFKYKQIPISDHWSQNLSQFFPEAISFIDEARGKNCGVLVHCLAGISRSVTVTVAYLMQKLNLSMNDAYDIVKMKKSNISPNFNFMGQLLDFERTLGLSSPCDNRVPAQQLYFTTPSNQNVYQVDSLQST

[5] = molecular target: Voltage-gated potassium channel subunit beta-2 (Rattus norvegicus) (UniProt P62483); test: KvBeta enzyme negative modulators, primary screen, biochemical, NADPH fluorescence (AID 622;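 active means fluorescence slope higher than the sample average by over 3 SD, cut at about -0.22 in these data, passing the limit was not always enough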;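 further: slope of raw intensity against log time taken from 70 to 1610 s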); conditions: recombinant KvBeta, 4-cyanobenzaldehyde reduction, at 10 µM, stronger effect = higher value
Voltage-gated potassium channel subunit beta-2 (Rattus norvegicus), sequence (P62483 whole entry, looked up): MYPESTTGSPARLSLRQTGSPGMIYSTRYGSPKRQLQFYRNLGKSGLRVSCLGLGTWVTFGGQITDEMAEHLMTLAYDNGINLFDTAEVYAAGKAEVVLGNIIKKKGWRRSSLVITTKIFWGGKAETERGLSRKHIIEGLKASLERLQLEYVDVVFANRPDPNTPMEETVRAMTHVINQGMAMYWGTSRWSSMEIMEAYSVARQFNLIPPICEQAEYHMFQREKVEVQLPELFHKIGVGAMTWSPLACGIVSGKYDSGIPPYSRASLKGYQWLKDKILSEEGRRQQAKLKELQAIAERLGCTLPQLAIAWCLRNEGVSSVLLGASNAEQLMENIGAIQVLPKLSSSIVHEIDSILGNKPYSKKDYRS

[6] = molecular target: Voltage-gated potassium channel subunit beta-2 (Rattus norvegicus) (UniProt P62483); test: KvBeta positive modulators, primary screen, biochemical, NADPH fluorescence (AID 623;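 active means NADPH fluorescence slope more negative than the mean of all samples by about 3 SD, 99.7% confidence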;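 further: fluorescence intensity change per second fitted from 20 to 320 s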); conditions: Recombinant KvBeta, NADPH fluorescence decrease slope, 10 min; at 10 µM; stronger effect = lower value
[7] = molecular target: Muscarinic acetylcholine receptor M4 (Homo sapiens) (UniProt P08173); test: compounds altering M4/GIRK thallium flux, either direction, primary screen, M4 allosteric agonist project, cell-based, HEK293 M4/GIRK, BTC-AM (AID 625;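 active means fluorescence slope after compound addition differing from the mean of all tested samples at 99.7% confidence, mostly higher but some lower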;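 further: thallium influx through GIRK channels coupled to M4 in HEK293 cells with BTC-AM dye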); conditions: at 10 µM, actives lie on both sides
Muscarinic acetylcholine receptor M4 (Homo sapiens), sequence (P08173 whole entry, looked up): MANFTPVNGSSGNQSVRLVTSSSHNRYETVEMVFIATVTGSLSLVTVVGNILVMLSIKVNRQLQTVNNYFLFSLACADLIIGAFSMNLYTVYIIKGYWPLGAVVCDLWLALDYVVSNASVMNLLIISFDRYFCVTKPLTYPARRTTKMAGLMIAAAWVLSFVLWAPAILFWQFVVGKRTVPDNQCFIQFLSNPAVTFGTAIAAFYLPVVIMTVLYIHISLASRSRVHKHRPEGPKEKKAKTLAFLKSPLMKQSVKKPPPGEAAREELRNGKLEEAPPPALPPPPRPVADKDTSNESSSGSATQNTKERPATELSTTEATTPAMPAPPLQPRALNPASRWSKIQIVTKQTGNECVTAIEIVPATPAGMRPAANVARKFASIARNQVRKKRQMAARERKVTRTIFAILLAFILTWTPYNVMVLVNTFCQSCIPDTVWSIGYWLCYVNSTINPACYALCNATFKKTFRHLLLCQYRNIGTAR
How it was run: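 Material – HEK293 cells with M4 receptor and GIRK channels · Buffer or medium – pH 7.3 thallium assay buffer · Doses – one dose, 10 µM final · Timing – cells overnight at 37 °C, BTC-AM loading 1 h, reads 2 min total · Measured by – kinetic fluorescence with BTC-AM dye · Controls – carbachol and DMSO controls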

[8] = inhibitors of larval lipid processing in zebrafish, primary screen, whole organism, PED6 fluorescence, gall bladder and intestine (AID 686;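 active means a full or partial loss of lipid-probe fluorescence in the fish gall bladder, intestine or both, judged by eye; inactive means no fluorescence loss, or compound toxic to the fish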;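 further: larvae 5 to 7 days old with five fish per well; signal comes from phospholipase A2 cleavage of quenched PED6 carried via bile; overnight exposure to compound and PED6 before scoring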); conditions: Zebrafish larvae PED6 lipid processing, fluorescence scoring; screened at 20 µM (by protocol)
How it was run: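 system = live zebrafish larvae aged 5-7 days, whole organism | probe or stimulus = ingested quenched lipid PED6 at 100 nM | doses = 20 µM single dose | timing = overnight exposure | detection = fluorescence microscopy with visual scoring of gall bladder and intestine | read-out = visual per-well fluorescence inhibition score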

[9] = inhibitors of Chlamydomonas gravitaxis, primary screen, whole organism, Chlamydomonas reinhardtii, WT vs cilia-less mutant, absorbance, 96-well (AID 463189;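 active means inhibition at or above 50% relative to wild type and mutant plate controls; inactive means inhibition below 50%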;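 further: 0% = wild type cc124 cells in DMSO and 100% = ciliumless bld1 mutant cells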); conditions: OD600 absorbance, 2 days, at 10 µM, stronger effect = higher value
[10] = measured here: cell density z-score
[11] = measured here: nuclear c-Myc green intensity z-score
[12] = measured here: nuclear pErk red intensity z-score, stronger effect = higher value

SMILES	cell count [1]	inhibition [1]	inhibition [2]	nuclei count [2] [%]	z-score [3, 10]	z-score [3, 11]	z-score [3, 12]	inhibition [4]	fluorescence slope [5]	NADPH fluorescence slope [6]	fluorescence slope [7]	outcome [8]	inhibition [9]
COc1ccc(C(=O)c2ccc(N3CCOCC3)cc2)c(OC)c1	624	-6.6% (inactive)	-21.8% (inactive)	99.4	-2.58	0.925	1.09	5.95% (inactive)	-0.488 (inactive)	-6.2e-05 (inactive)	0.00684 (inactive)	inactive	-11.4% (inactive)
O=C(NCCCN1CCOCC1)C1(c2ccccc2)CCOCC1	610	-2% (inactive)	14.3% (inactive)	91.3	-0.279	1.09	-0.449	-3.95% (inactive)	-0.501 (inactive)	-2.1e-05 (inactive)	0.0058 (inactive)	inactive	19.5% (inactive)
COc1ccccc1NC(=O)Nc1nnc(C(C)C)s1	702	-3.3% (inactive)	-24.3% (inactive)	157	-0.239	-0.311	0.0371	-5.81% (inactive)	-0.476 (inactive)	-1.2e-05 (inactive)	0.00885 (inactive)	inactive	3.73% (inactive)
N#C/C(C(=O)NCc1ccco1)=C1/SC(Cc2ccc(Cl)cc2)C(=O)N1c1ccccc1 (stereo not drawn)	633	-0.2% (inactive)	-35.3% (inactive)	104	0.196	-0.248	-0.52	-9.53% (inactive)	-0.428 (inactive)	-5.4e-05 (inactive)	0.00683 (inactive)	inactive	2.21% (inactive)
Brc1ccc2c(c1)CNc1c(ncnc1N1CCOCC1)O2	521	-0.7% (inactive)	2% (inactive)	90	-1.15	1.47	1.59	3.42% (inactive)	-0.429 (inactive)	2.8e-05 (inactive)	0.00419 (inactive)	inactive	24.2% (inactive)
CC(=O)NCC(=O)OCN1C(=O)c2ccccc2C1=O	520	-8.8% (inactive)	-105% (inactive)	154	0.466	-1.64	-0.405	15.9% (inactive)	-0.376 (inactive)	7.5e-06 (inactive)	0.00573 (inactive)	inactive	20% (inactive)
CC(C)OC(=O)c1c2nc3ccccc3nc2n2c1[nH]c(=O)c1ccccc12	519	4% (inactive)	-30.4% (inactive)	96.9	1.31	-1.51	-0.702	16.5% (inactive)	-0.445 (inactive)	2e-05 (inactive)	0.069 (active)	inactive	6.9% (inactive)
CCCN(CCC)c1nc2ccccc2nc1C(C#N)C(=O)OC(C)COC (stereo not drawn)	586	-26.5% (inactive)	1.8% (inactive)	174	0.238	0.588	0.413	-12.6% (inactive)	-0.408 (inactive)	-7.9e-05 (inactive)	0.00444 (inactive)	inactive	26.1% (inactive)
CCOC(=O)C1=C(N)N2C(=O)CSC2=C(C(=O)OC)C1	523	1.5% (inactive)	-111% (inactive)	138	0.366	1.6	-1.91	5.42% (inactive)	-0.476 (inactive)	-0.000109 (inactive)	0.00418 (inactive)	inactive	-0.259% (inactive)
CC(NC(=O)CSc1nnc(COc2ccccc2)o1)c1ccccc1 (stereo not drawn)	397	1.7% (inactive)	-35.2% (inactive)	134	-0.868	0.275	1.84	-6.86% (inactive)	-0.453 (inactive)	-0.000143 (inactive)	0.00476 (inactive)	inactive	5.02% (inactive)
CCCCSc1nc(O)c(C2OC(=O)c3c2ccc(OC)c3OC)c(=O)n1C (stereo not drawn)	559	1.9% (inactive)	57.7% (active)	95.8	-2.21	-0.0853	0.751	9.91% (inactive)	-0.372 (inactive)	-2.3e-05 (inactive)	0.00535 (inactive)	inactive	32.4% (inactive)
Cc1ccc(-c2nn(CCC(=O)NCC3CCCO3)c(=O)c3ccccc23)cc1 (stereo not drawn)	465	-2.6% (inactive)	-99.3% (inactive)	155	-0.415	0.704	-0.137	-7.28% (inactive)	-0.422 (inactive)	-5.3e-05 (inactive)	0.0051 (inactive)	inactive	-0.115% (inactive)
NC(=O)C1CCN(CCC(=O)Nc2ccc(Br)cc2)CC1	619	-14.3% (inactive)	-30.8% (inactive)	163	0.663	-1.51	0.0444	7.42% (inactive)	-0.426 (inactive)	-5.4e-05 (inactive)	0.00492 (inactive)	inactive	44% (inactive)
CCC(NC(=O)Nn1cnnc1)(C(F)(F)F)C(F)(F)F	726	3.1% (inactive)	-59.3% (inactive)	185	-0.283	-1.06	1.12	1.98% (inactive)	-0.49 (inactive)	-6.6e-05 (inactive)	0.00453 (inactive)	inactive	19.5% (inactive)
COc1ccccc1C1/C(=C(/O)c2ccc(C)cc2)C(=O)C(=O)N1CCN1CCOCC1 (stereo not drawn)	652	-11.9% (inactive)	-32.2% (inactive)	133	-0.486	-0.67	0.136	-2.09% (inactive)	-0.506 (inactive)	-4e-05 (inactive)	0.0067 (inactive)	inactive	0.641% (inactive)
CN1CC2(C)CN(C(c3ccccc3)c3ccccc3)CC(C)(C1)C2O (stereo not drawn)	529	-8.9% (inactive)	-136% (inactive)	154	1.6	-0.0767	-1.37	3.42% (inactive)	-0.479 (inactive)	-8.8e-05 (inactive)	0.00415 (inactive)	inactive	-0.999% (inactive)
Cc1nn(CCO)c2c1C(=O)CCC2	514	-5.8% (inactive)	-16.6% (inactive)	166	1.33	-0.18	-0.238	5.95% (inactive)	-0.382 (inactive)	-2.1e-05 (inactive)	0.00488 (inactive)	inactive	-6.32% (inactive)
Nc1ccc2oc(-c3cc(Br)ccc3Cl)nc2c1	569	3.7% (inactive)	-26.9% (inactive)	171	0.555	-1.29	0.312	9.91% (inactive)	-0.00932 (inactive)	8.2e-06 (inactive)	0.00586 (inactive)	inactive	15.1% (inactive)
CC(C)OCCCNc1ncnc2c1cnn2-c1ccccc1	571	-10.1% (inactive)	45.3% (inactive)	117	0.477	1.09	-0.0471	15.4% (inactive)	-0.377 (inactive)	-5.1e-05 (inactive)	0.00537 (inactive)	inactive	18.2% (inactive)
COC(=O)c1ccc(CSc2nc(N3CCOCC3)c3c(c2C#N)CC(C)(C)OC3)o1	563	-4.2% (inactive)	-97.4% (inactive)	151	0.813	-0.6	1.8	1.63% (inactive)	-0.461 (inactive)	-0.000112 (inactive)	0.00467 (inactive)	inactive	6.95% (inactive)
O=C(CN1CCc2[nH]c3ccccc3c2C1)N1CCCCC1	538	3.2% (inactive)	-91.5% (inactive)	124	-1.09	-0.293	-0.987	3.42% (inactive)	-0.446 (inactive)	-8.6e-05 (inactive)	0.00512 (inactive)	inactive	-5.72% (inactive)
